From ChEMBL document CHEMBL3259656, “Discovery of AZD3199, An Inhaled Ultralong Acting β2 Receptor Agonist with Rapid Onset of Action” (ACS Med Chem Lett, 2014) come the findings set out here.

Data set [1] concerns the target Beta-2 adrenergic receptor (Homo sapiens, UniProt P07550). The data set is described as follows: Agonist activity at human beta-2 adrenergic receptor expressed in human H292 cells assessed as accumulation of intracellular cAMP after 1 hr by AlphaScreen assay. The data set is classed as functional, cell-based.
The target in data set [2] is Beta-2 adrenergic receptor (Cavia porcellus) (UniProt Q8K4Z4). As to conditions: Trachea.
Chain of Beta-2 adrenergic receptor (Cavia porcellus) (Q8K4Z4 whole entry, looked up): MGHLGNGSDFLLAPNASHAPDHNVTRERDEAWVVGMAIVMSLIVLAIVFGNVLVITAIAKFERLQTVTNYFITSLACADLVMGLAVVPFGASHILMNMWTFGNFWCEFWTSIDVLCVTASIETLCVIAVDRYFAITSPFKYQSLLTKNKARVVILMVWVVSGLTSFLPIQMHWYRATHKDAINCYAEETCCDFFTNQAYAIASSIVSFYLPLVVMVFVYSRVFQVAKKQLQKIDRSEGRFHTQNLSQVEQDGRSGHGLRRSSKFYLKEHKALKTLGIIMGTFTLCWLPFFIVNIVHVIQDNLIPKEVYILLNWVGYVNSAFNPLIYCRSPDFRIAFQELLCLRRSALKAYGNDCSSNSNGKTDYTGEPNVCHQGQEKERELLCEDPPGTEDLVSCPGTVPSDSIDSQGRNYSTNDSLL
For data set [3], the system named is Cavia porcellus. The data set is described as follows: Bronchoprotective activity in guinea pig assessed as inhibition of histamine-induced bronchoconstriction at ED80 administered intratracheally after 4 to 24 hrs relative to control. The format is functional, organism-based. In outline:
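Guinea pigs received a single intratracheal dose of agonist. Histamine-induced bronchoconstriction was measured at several time points after dosing, up to 24 h. Bronchoprotection was expressed as inhibition relative to control animals.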

In data set [4] the test system is Cavia porcellus. The data set is described as follows: Toxicity in iv dosed guinea pig assessed as change in plasma potassium level up to 60 mins. The data set is classed as organism-based. Particulars: in vivo, 1 h.
Data set [5] has as its target T1, D(2) dopamine receptor (Homo sapiens, UniProt P14416). The data set is described as follows: Agonist activity at human recombinant dopamine D2S receptor expressed in HEK cells by GTPgammaS binding assay. The format is functional, HEK293. (In general: Binding of GTPγS marks nucleotide exchange on a G protein.)
The nature of data set [6]: Intrinsic clearance in rat measured per million cells. The data set is classed as ADME.
Data set [7] deals with Beta-2 adrenergic receptor (Canis lupus familiaris) (UniProt P54833). The data set is described as follows: Agonist activity at dog recombinant beta-2 adrenergic receptor assessed as cAMP accumulation by cell-based assay. The format is functional. For orientation: Changes in cAMP serve as a functional read-out for many G protein-coupled receptors.
Chain of Beta-2 adrenergic receptor (Canis lupus familiaris) (P54833 whole entry, looked up): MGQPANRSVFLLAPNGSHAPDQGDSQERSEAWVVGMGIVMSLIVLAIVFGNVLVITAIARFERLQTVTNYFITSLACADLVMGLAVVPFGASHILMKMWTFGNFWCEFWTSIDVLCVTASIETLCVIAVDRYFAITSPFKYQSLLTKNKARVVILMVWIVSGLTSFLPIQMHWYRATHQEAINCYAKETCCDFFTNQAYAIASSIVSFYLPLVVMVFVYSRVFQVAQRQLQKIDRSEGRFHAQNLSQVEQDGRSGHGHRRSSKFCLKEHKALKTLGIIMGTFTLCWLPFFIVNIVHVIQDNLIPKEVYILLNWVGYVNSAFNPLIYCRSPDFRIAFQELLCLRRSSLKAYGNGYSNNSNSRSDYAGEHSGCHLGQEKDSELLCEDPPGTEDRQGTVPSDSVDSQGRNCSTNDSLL
Data set [8] can be described thus: Oral bioavailability in rat. The format is ADME, organism-based. As to conditions: in vivo.
In data set [9] the target is T2, Alpha-1D adrenergic receptor (Homo sapiens) (UniProt P25100).
T2 sequence (whole entry): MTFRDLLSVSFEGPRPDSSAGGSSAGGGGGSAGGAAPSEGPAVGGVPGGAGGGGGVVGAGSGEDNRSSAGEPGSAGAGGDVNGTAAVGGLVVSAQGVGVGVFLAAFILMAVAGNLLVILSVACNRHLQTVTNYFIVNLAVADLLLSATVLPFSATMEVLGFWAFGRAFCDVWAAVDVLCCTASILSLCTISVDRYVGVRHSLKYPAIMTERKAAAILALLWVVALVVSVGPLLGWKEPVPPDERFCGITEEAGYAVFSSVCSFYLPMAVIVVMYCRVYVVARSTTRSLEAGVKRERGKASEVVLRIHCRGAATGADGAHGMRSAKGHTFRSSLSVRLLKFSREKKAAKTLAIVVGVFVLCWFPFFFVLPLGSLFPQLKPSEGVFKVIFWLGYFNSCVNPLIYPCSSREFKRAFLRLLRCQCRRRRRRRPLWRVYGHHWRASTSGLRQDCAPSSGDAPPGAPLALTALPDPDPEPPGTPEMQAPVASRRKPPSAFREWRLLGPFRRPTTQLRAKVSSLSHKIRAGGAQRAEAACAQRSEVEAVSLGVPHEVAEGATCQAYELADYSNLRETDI
The data set is described as follows: Agonist activity at human recombinant alpha-1D adrenergic receptor expressed in HEK cells assessed as intracellular calcium response. As to conditions: HEK293.

Data set [10] is filed under the species Oryctolagus cuniculus. The data set is described as follows: Agonist activity at rabbit recombinant beta-2 adrenergic receptor assessed as cAMP accumulation by cell-based assay.
Data set [11] addresses Beta-2 adrenergic receptor (Rattus norvegicus) (UniProt P10608). The data set is described as follows: Intrinsic activity at beta-2 adrenergic receptor in rat C6 cells. The format is cell-based.
For data set [12], the species on record is Oryctolagus cuniculus. The data set is described as follows: Intrinsic activity at rabbit recombinant beta-2 adrenergic receptor.
For data set [13], the system named is Cavia porcellus. The data set is described as follows: Bronchoprotective activity in guinea pig assessed as inhibition of histamine-induced bronchoconstriction administered intratracheally after 2 hrs. Particulars: inhaled or nasal. The data set is classed as functional.
The target in data set [14] is T1, D(2) dopamine receptor. The data set is described as follows: Partial agonist activity at human recombinant dopamine D2S receptor expressed in HEK cells by GTPgammaS binding assay. The data set is classed as functional, cell-based. Particulars: HEK293.
Data set [15] in a line: Oral bioavailability in dog. The format is ADME, organism-based, Canis lupus familiaris. As to conditions: in vivo.
Data set [16] in a line: Terminal half life in iv dosed guinea pig. The data set is classed as ADME, organism-based, Cavia porcellus. As to conditions: in vivo, read-out: beta t1/2 (converted).
In data set [17] the target is Beta-2 adrenergic receptor (Mus musculus) (UniProt P18762). The data set is described as follows: Intrinsic activity at mouse recombinant beta-2 adrenergic receptor.
Chain of Beta-2 adrenergic receptor (Mus musculus) (P18762 whole entry, looked up): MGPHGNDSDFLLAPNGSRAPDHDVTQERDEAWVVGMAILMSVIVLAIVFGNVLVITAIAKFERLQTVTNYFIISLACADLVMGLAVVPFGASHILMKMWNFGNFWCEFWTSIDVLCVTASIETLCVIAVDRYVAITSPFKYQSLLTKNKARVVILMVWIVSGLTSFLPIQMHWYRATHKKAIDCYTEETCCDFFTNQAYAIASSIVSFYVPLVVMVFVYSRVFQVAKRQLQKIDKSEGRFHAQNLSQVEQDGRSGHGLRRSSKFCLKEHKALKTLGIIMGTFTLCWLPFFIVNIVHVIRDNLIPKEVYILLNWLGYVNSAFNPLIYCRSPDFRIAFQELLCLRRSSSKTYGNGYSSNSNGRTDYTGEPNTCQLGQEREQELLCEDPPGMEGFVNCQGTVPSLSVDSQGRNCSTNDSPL
Data set [18] can be described thus: Terminal half life in iv dosed rat. The data set is classed as ADME, organism-based. As to conditions: in vivo, read-out: beta t1/2 (converted).
A short description of data set [19]: Apparent volume of distribution in iv dosed rat. The format is ADME, organism-based. As to conditions: in vivo, read-out: Vz.
Data set [20] can be described thus: Apparent volume of distribution in iv dosed guinea pig. The format is ADME, organism-based, Cavia porcellus. Particulars: in vivo, read-out: Vz.
Data set [21] has as its target Beta-2 adrenergic receptor (Mus musculus) (UniProt P18762). The data set is described as follows: Agonist activity at mouse recombinant beta-2 adrenergic receptor assessed as cAMP accumulation by cell-based assay. The format is functional.
Data set [22] can be described thus: Apparent volume of distribution in iv dosed dog. As to conditions: in vivo, read-out: Vz. The format is ADME, organism-based, Canis lupus familiaris.
For data set [23], the system named is Cavia porcellus. The data set is described as follows: Bronchoprotective activity in guinea pig assessed as inhibition of histamine-induced bronchoconstriction administered intratracheally after 2 hrs in presence of propanolol. The data set is classed as functional, organism-based. A digest of the protocol: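 In the guinea pig histamine-induced bronchoconstriction model, propranolol was given at 1 mg/kg i.v. to check that the bronchoprotection was mediated through β2 receptors.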

Data set [24] is described as follows: Terminal half life in iv dosed dog. The format is ADME, organism-based, Canis lupus familiaris. Particulars: in vivo, read-out: beta t1/2 (converted).
Data set [25] deals with Beta-2 adrenergic receptor (Canis lupus familiaris) (UniProt P54833). The data set is described as follows: Intrinsic activity at dog recombinant beta-2 adrenergic receptor.
Data set [26] has as its target Beta-2 adrenergic receptor (Rattus norvegicus) (UniProt P10608). The data set is described as follows: Agonist activity at beta-2 adrenergic receptor in rat C6 cells assessed as cAMP accumulation. The format is functional, cell-based.
Data set [27] relates to Cavia porcellus. The data set is described as follows: Bronchoprotective activity in guinea pig assessed as inhibition of histamine-induced bronchoconstriction at ED80 administered intratracheally after 24 hrs relative to control. The format is functional. A digest of the protocol:
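Guinea pigs received a single intratracheal dose, set from a dose–response in the same histamine-induced bronchoconstriction model. Histamine challenge was given at several times after dosing, and inhibition of bronchoconstriction was measured. Bronchoprotection at 24 h was expressed relative to control animals.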

Activity calls are given as the source filed them. The rule behind the calls is not given here. Some results are limits rather than exact numbers.

Chain of Beta-2 adrenergic receptor (P07550 whole entry): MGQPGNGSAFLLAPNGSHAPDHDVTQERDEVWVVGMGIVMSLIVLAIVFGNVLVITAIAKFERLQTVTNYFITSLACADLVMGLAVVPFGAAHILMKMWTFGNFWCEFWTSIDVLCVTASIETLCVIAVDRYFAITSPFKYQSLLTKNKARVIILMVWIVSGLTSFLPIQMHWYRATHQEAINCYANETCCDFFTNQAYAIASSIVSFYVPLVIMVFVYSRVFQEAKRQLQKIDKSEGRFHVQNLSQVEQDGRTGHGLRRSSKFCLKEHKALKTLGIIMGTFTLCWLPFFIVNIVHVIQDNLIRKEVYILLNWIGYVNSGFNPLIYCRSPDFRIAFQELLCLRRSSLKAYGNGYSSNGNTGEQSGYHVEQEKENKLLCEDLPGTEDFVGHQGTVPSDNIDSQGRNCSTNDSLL
Chain of Beta-2 adrenergic receptor (Rattus norvegicus) (P10608 whole entry, looked up): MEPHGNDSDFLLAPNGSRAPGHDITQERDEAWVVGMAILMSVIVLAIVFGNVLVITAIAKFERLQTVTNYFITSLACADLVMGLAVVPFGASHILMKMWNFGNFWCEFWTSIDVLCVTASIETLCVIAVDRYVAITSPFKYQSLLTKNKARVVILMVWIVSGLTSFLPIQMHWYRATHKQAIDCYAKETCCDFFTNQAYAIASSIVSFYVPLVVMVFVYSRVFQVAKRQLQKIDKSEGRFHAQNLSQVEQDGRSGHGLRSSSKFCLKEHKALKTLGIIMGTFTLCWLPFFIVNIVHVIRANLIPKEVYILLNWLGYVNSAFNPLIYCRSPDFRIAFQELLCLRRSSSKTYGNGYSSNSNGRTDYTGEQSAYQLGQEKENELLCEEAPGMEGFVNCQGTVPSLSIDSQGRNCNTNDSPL
T1 sequence (P14416 whole entry): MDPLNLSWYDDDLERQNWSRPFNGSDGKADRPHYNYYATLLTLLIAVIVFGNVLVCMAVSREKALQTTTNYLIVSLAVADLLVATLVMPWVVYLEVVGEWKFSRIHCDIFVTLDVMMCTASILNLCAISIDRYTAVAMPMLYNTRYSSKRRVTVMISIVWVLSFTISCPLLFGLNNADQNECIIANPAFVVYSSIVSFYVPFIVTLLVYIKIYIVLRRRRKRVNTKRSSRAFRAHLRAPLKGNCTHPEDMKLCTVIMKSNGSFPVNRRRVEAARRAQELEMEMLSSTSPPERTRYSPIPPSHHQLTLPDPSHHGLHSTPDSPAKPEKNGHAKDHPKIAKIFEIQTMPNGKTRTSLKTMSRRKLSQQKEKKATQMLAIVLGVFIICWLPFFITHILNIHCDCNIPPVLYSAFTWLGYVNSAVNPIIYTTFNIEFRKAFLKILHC

With `CN(C)CCCN(CCNCCc1ccc(O)c2[nH]c(=O)sc12)C(=O)CCOCCc1ccccc1`, the EC50 – broadly, the concentration giving half of the maximal effect – in data set [1] is 15.8 nM.

As to `CCN(CC)CCN(CCNCCc1ccc(O)c2[nH]c(=O)sc12)C(=O)CCOCCc1cccc(Cl)c1`, the EC50 in data set [1] was 6.31 nM.

Consider `NCCCN(CCNCCc1ccc(O)c2[nH]c(=O)sc12)C(=O)CCOCCc1ccccc1`, for which, in [1], the EC50 is 316 nM.

As for `CN(CCCN(CCNCCc1ccc(O)c2[nH]c(=O)sc12)C(=O)CCOCCc1cccc(Cl)c1)C1CC1`, in data set [1], the EC50 is 7.94 nM.

Regarding `CCc1cc2c(cc1CC)CC(NC[C@H](O)c1ccc(O)c3[nH]c(=O)ccc13)C2`, the pA50 in data set [2] is 7.7.

With `OCc1cc(C(O)CNCCCCCCOCCCCc2ccccc2)ccc1O` (stereo unspecified), in the data set with Cavia porcellus [3], the inhibition entry is “Active”.

On to `O=C(CCOCCc1cccc(Cl)c1)N(CCNCCc1ccc(O)c2[nH]c(=O)sc12)CCN1CCCCC1`, for which the EC50 in [1] was 12.6 nM.

As for `CCN(C)CCCN(CCNCCc1ccc(O)c2[nH]c(=O)sc12)C(=O)CCOCCc1cccc(Cl)c1`, the EC50 in [1] was 10 nM.

On to `CCN(CC)CCN(CCNCCc1ccc(O)c2[nH]c(=O)sc12)C(=O)CCOCCc1cccc(OC)c1`, for which, in data set [1], the EC50 is 7.94 nM.

Take `CN(C)CCN(CCNCCc1ccc(O)c2[nH]c(=O)sc12)C(=O)CCOCCc1ccccc1`: the EC50 in data set [1] is 6.31 nM.

For the molecule `CC(C)(C)NCC(O)c1ccc(O)c(CO)c1` (stereo unspecified) [ALBUTEROL], in the data set on Cavia porcellus [4], the Activity result is recorded as “Toxic”.

In the case of `O=c1[nH]c2c(O)ccc(CCNCCS(=O)(=O)CCCOCCc3ccccc3)c2s1` [SIBENADET], at D(2) dopamine receptor [5], the EC50 is 2 nM.

With `CC(C)N(C)CCCN(CCNCCc1ccc(O)c2[nH]c(=O)sc12)C(=O)CCOCCc1cccc(Cl)c1`, in [1], the EC50 is 5.01 nM.

As to `Br.CCN(CC)CCN(CCNCCc1ccc(O)c2[nH]c(=O)sc12)C(=O)CCOCCc1cccc2ccccc12`, the intrinsic metabolic clearance (hepatocyte CLint) – broadly, a measure of how fast metabolising enzymes remove a compound, apart from limits set by blood flow – in [6] is 105 µL/min/1e6 cells. Also, the outcome (in [7]; in the data set filed under Oryctolagus cuniculus [10]; in data set [11]; in the data set filed under Oryctolagus cuniculus [12]; on D(2) dopamine receptor [14]; in [17]) was Active. Moreover, the result in [21], in data set [25] and in data set [26] was Active. Also, the Activity result with Cavia porcellus [4] is given as “Toxic”. Besides, the bioavailability in [8] and in data set [15] was under 2% throughout. Further, the outcome (in data set [9]; in the data set on Cavia porcellus [23]) was inactive. Moreover, the ED80 in the data set on Cavia porcellus [13] was 0.027 mg/kg. In addition, the half-life in [16] is 17 h; in data set [18] it was 11 h; in data set [24], 18 h. The Vd is 23 L/kg in data set [19], 22 L/kg in data set [20] and 17 L/kg in data set [22]. In the data set with Cavia porcellus [27], the “inhibition (INH)” value was 58%.
